How the values were obtained:
Format in all cases: functional
A673 [1] = experiment: Antiproliferative activity against human A673 cells assessed as growth inhibition after 48 hrs by sulforhodamine B assay; settings: A673, 48 h
How it was run: (§1)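 A-673, SJCRH30 and Hep293TT cells in RPMI-1640 with 5% FBS and 0.5% gentamycin at 37 °C, 5% CO2, seeded at 4000–6000 cells/well and adhered overnight. DMSO solutions added to triplicate wells (0.5% v/v DMSO final) for 48 h. Medium removed, cells fixed with 10% TCA, SRB absorbance compared with vehicle and time-0 plates. TGI from nonlinear regression; n = 3, mean ± SEM.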

[2] = Antiproliferative activity against human SJCRH30 cells assessed as growth inhibition after 48 hrs by sulforhodamine B assay; how it was run: as §1
[3] = Antiproliferative activity against human D283 cells assessed as growth inhibition after 48 hrs by sulforhodamine B assay; settings: D283, 48 h
How it was run: (§2)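 D283 medulloblastoma cells grown in IMEM with 5% FBS and 0.3% gentamycin at 37 °C, 5% CO2, plated at 4000–6000 cells/well overnight. Compound in DMSO (0.5% v/v final), triplicate wells, 48 h. Because cells adhere poorly, 20% TCA added directly to the medium for fixation. SRB absorbance referenced to vehicle and time-0 plates; TGI by nonlinear regression, n = 3, mean ± SEM.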

Hep293TT [4] = experiment: Antiproliferative activity against human Hep293TT cells assessed as growth inhibition after 48 hrs by sulforhodamine B assay; how it was run: as §1
A673 [5] = experiment: Antiproliferative activity against human A673 cells assessed as growth inhibition after 48 hrs by sulforhodamine B assay relative to control; settings: A673, 48 h; how it was run: as §1
[6] = Antiproliferative activity against human SJCRH30 cells assessed as growth inhibition after 48 hrs by sulforhodamine B assay relative to control; how it was run: as §1
[7] = Antiproliferative activity against human D283 cells assessed as growth inhibition after 48 hrs by sulforhodamine B assay relative to control; settings: D283, 48 h; how it was run: as §2
Hep293TT [8] = experiment: Antiproliferative activity against human Hep293TT cells assessed as growth inhibition after 48 hrs by sulforhodamine B assay relative to control; how it was run: as §1

Structure (SMILES)	TGI (A673 [1]) [nM]	TGI [2] [nM]	TGI [3] [nM]	TGI (Hep293TT [4]) [nM]	Emax (A673 [5]) [%]	Emax [6] [%]	Emax [7] [%]	Emax (Hep293TT [8]) [%]
CCC1=C[C@@H]2CN(C1)Cc1c([nH]c3ccccc13)[C@@](C(=O)OC)(c1cc3c(cc1OC)N(C)[C@H]1[C@@](O)(C(=O)OC)[C@H](OC(C)=O)[C@]4(CC)C=CCN5CC[C@]31[C@@H]54)C2 [VINORELBINE]	6	6	80	80				
C=CC(=C)CCC1(C)C(C)CC(=O)C23C(=C[C@H](OC(=O)CC(C)C)CC12)[C@@H](OC(C)=O)O[C@H]3OC(C)=O (some centres undefined)	1100	670	660	1000	100	100	100	100
C=CC(=C)CCC1(C)C(C)CC(O)C23C(=C[C@H](OC(=O)/C(C)=C\C)CC12)[C@@H](OC(C)=O)O[C@H]3OC(C)=O (some centres undefined)	1000	440	700	280	100	100	100	100
C=CC(=C)CCC1(C)C(C)CC(=O)C23C(=C[C@H](OC(=O)[C@@H](C)CC)CC12)[C@@H](OC(C)=O)O[C@H]3OC(C)=O (some centres undefined)	1200	730	660	800	100	100	100	100
C=CC(=C)CCC1(C)C(C)CC(O)C23C(=C[C@H](OC(=O)[C@@H](C)CC)CC12)[C@@H](OC(C)=O)O[C@H]3OC(C)=O (some centres undefined)	1700	800	1100	600	100	100	100	100
C=CC(=C)CCC1(C)C(C)CC(O)C23C(=C[C@H](OC(=O)CC(C)C)CC12)[C@@H](OC(C)=O)O[C@H]3OC(C)=O (some centres undefined)	700	340	360	220	100	100	100	100
C=CC(=C)CCC1(C)C(C)CC(=O)C23C(=C[C@H](OC(=O)/C(C)=C\C)CC12)[C@@H](OC(C)=O)O[C@H]3OC(C)=O (some centres undefined)	3100	1900	2000	1800	100	100	100	100
C=CC(=C)CCC1(C)C(C)CC(O)C23C(=C[C@H](OC(=O)CC)CC12)[C@@H](OC(C)=O)O[C@H]3OC(C)=O (some centres undefined)	900	360	500	300	100	100	100	100
C=CC(=C)CCC1(C)C(C)CC(=O)C23C(=C[C@H](OC(=O)CCC)CC12)[C@@H](OC(C)=O)O[C@H]3OC(C)=O (some centres undefined)	1000	500	600	900	100	100	100	100
C=CC(=C)CCC1(C)C(C)CC(=O)C23C(=C[C@H](OC(=O)C(C)C)CC12)[C@@H](OC(C)=O)O[C@H]3OC(C)=O (some centres undefined)	4100	2300	2300	3200	100	100	100	100
C=CC(=C)CCC1(C)C(C)CC(=O)C23C(=C[C@H](OC(=O)CC)CC12)[C@@H](OC(C)=O)O[C@H]3OC(C)=O (some centres undefined)	1100	520	700	1000	100	100	100	100
